Screening data: PubChem, Broad Institute
XiGFP reactiv: reactivates the inactive X chromosome in mouse fibroblasts; XiGFP mouse fibroblasts, % GFP-positive cells imaging, 3 d; cells co-treated with 5-aza-dC sensitizer; scaled so ellipticine positive control = 100%; activation, % at 7.58 µM; actives 0.055% (n = 360,000); AID 743238;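 active = mean normalized replicate activation at least 10% and every replicate at or above 10%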;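 note: 0% = median of on-plate neutral control wells and 100% = ellipticine 6 µM median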
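Material: SV40-immortalized XiGFP fibroblast cells, line 68-5-11 | Buffer or medium: DMEM containing 5-aza-dC | Dosing: One concentration, pinned | Times: 3 d treatment, 15 min room-temperature fixation | Controls: Ellipticine 6 µM positive control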
DENV2 CPE: inhibitors of DENV2 cytopathic effect; DENV2-infected cells, cytopathic effect rescue, plate reader; CPE inhibition, % at 9.99 µM; actives 1.7% (n = 350,000); AID 651640; in the data active = CPE inhibition above about 20%, passing the limit was not always enough; tested in BHK-21 cells;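 note: 0% = median of neutral control wells and 100% = median of positive control wells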
Cneo AK release: causes C. neoformans cell lysis. adenylate kinase release luminescence, 4 h; normalised: neutral wells 0, clomiphene wells 100. lysis activity, % at 15 µM. actives 0.2% (n = 360,000);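 active = mean lysis activity across replicates of at least 80%, whatever share of replicates individually reach that level; inactive = mean lysis activity below 80%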
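Assay system: log-phase C. neoformans yeast / Quantity: yeast cell density of 5 × 10^6 cells/mL / Medium: fresh YPD growth medium / Compound: single dose / Timing: static 4 h at 37 °C with compound, 1 h detection / Measured by: adenylate kinase release luminescence / Read-out: lysis from increased AK signal / Benchmarks: Clomiphene as positive lysis control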
PGC1a acetyl inh: lowers PGC1a acetylation signal in U2OS cells. inhibition, % at 15.6 µM. AlphaScreen anti-acetyl-lysine; with virally co-expressed GCN5 acetyltransferase. actives 0.17% (n = 350,000);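 active = every replicate shows inhibition of at least 40%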;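 note: 0% = neutral control wells and 100% = positive control wells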
CFTR F508del cor: CFTR F508del correction in bronchial cells. activity (quench increase), % at 7.58 µM. AID 720511. CFBE cells, YFP halide quenching; stimulated with forskolin plus potentiator P3; % fluorescence drop versus neutral controls. actives 0.36% (n = 350,000);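 active = mean added fluorescence quench of at least 8% versus neutral control, with both replicates also reaching 8%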;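 note: cells transiently co-express mutant CFTR-F508del with the halide-sensitive YFP; corrector assay measuring rescue of mutant channel to the surface after 24 h compound exposure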
FN deposit inh: fibronectin deposition inhibition | actives 0.086% (n = 350,000) | AH1F fibroblasts, Alexa488-fibronectin deposition fluorescence, overnight | AID 743247 | inhibition, % at 12.6 µM;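 active = mean inhibition across replicates of 30% or more, regardless of how many single replicates reach that level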;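 note: positive control wells lacked labelled fibronectin entirely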
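Material: AH1F fibroblasts assembling fluorescent fibronectin matrix; amount: 10000 AH1F cells/well; medium: DMEM, 2% serum; reagent: Alexa488-fibronectin, 24 nM final in well; dosing: single compound dose, delivered by pin transfer; incubation: 1 h adhesion, overnight exposure; detection: fluorescence after three HBSS washes, excitation 485 nm, emission 525 nm; measure: fibronectin deposition inhibition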
Active calls of the source: *; ! = a repeat was not active. Hits are enriched below; roughly 1.9% of the tested compounds scored in any of these assays.

How did CN1C(=O)c2cc(NC(=O)c3ccc(Cl)cc3)ccc2OC[C@H]2O[C@@H](CC(=O)NCc3cccc(F)c3)CC[C@H]21 do in these assays?
XiGFP reactiv: 0; DENV2 CPE: -4; Cneo AK release: -4; PGC1a acetyl inh: -2; CFTR F508del cor: 2; FN deposit inh: -16

How did C=CC[C@@H](CC(=O)NCCO)C(=O)N[C@@H](C)COC(=O)[C@H](CC=C)CC(=O)OC(C)(C)C do in these assays?
XiGFP reactiv: 0; DENV2 CPE: 46*; Cneo AK release: 0; CFTR F508del cor: 1; FN deposit inh: -4

Results for O=C(C[C@@H]1C[C@@H]2c3cc(NC(=O)CC4CC4)ccc3O[C@@H]2[C@H](CO)O1)NCc1ccccc1 ?
XiGFP reactiv: 1; DENV2 CPE: 7; Cneo AK release: -2; PGC1a acetyl inh: -9; CFTR F508del cor: 0; FN deposit inh: 17

How did C[C@@H]1CN([C@H](C)CO)C(=O)c2cc(NC(=O)NC3CCCCC3)ccc2O[C@@H]1CN(C)C(=O)Nc1ccc2c(c1)OCO2 do in these assays?
XiGFP reactiv: 0; DENV2 CPE: -4; Cneo AK release: 2; PGC1a acetyl inh: 0; CFTR F508del cor: -2; FN deposit inh: -9

What do the screens show for `COc1cccc(-c2cc3nc(-c4ccccc4)cc(=O)n3[nH]2)c1`?
XiGFP reactiv: 0; DENV2 CPE: 8; Cneo AK release: -1; CFTR F508del cor: 12*; FN deposit inh: -2

Results for O=C(NCC1CCCO1)c1ccccc1OCc1ccc(Cl)cc1 (stereo not drawn) ?
XiGFP reactiv: 0; DENV2 CPE: 65*; Cneo AK release: -3; PGC1a acetyl inh: -8; CFTR F508del cor: 3; FN deposit inh: 1

How did Cc1noc(C)c1NC(=O)N(C)C[C@H]1Oc2ccc(NS(=O)(=O)c3cn(C)cn3)cc2CC(=O)N([C@H](C)CO)C[C@H]1C do in these assays?
XiGFP reactiv: -1; DENV2 CPE: -14; Cneo AK release: 102*; PGC1a acetyl inh: 5; CFTR F508del cor: -1; FN deposit inh: -16

What do the screens show for `N#C[C@H]1[C@@H](c2ccc(C3=CCCCC3)cc2)[C@@H](CO)N1S(=O)(=O)c1cccc(F)c1`?
XiGFP reactiv: 0; DENV2 CPE: 92*; Cneo AK release: 2; PGC1a acetyl inh: -2; CFTR F508del cor: 0; FN deposit inh: 4

What do the screens show for `c1cc(-c2ccc(C3[C@H]4CNC[C@@H]3N4CC3CCCCC3)cc2)ccn1` (stereo partly drawn)?
XiGFP reactiv: 0; DENV2 CPE: 46*!; PGC1a acetyl inh: -3; CFTR F508del cor: 2; FN deposit inh: -4

Results for COc1cc(/C=C2/SC(=S)N(CC(=O)Nc3cccnc3)C2=O)cc(OC)c1OC ?
XiGFP reactiv: 4; FN deposit inh: -8

What do the screens show for `COc1ccc(NC(=O)N(C)C[C@@H]2OCCCC[C@H](C)Oc3ccc(NC(=O)Nc4ccc(F)cc4)cc3C(=O)N([C@H](C)CO)C[C@@H]2C)cc1`?
XiGFP reactiv: 0; DENV2 CPE: -1; Cneo AK release: 0; PGC1a acetyl inh: 1; CFTR F508del cor: -1

How did COc1ccc2c3c(n(C)c2c1)[C@H](CO)N(C(=O)CC1CC1)CC31CN(C(=O)C2CC2)C1 do in these assays?
XiGFP reactiv: 0

How did C[C@H]1CCCCO[C@H](CN(C)S(=O)(=O)c2cccs2)[C@@H](C)CN([C@@H](C)CO)C(=O)c2cc(NC(=O)Nc3ccc(F)cc3)ccc2O1 do in these assays?
XiGFP reactiv: 0; DENV2 CPE: -7; Cneo AK release: -4; PGC1a acetyl inh: -23; CFTR F508del cor: 0

What do the screens show for `COC(=O)[C@H](CCSC)NC(=O)Cn1cc(C)c(=O)[nH]c1=O`?
XiGFP reactiv: 0; DENV2 CPE: -10; Cneo AK release: -10; CFTR F508del cor: 8.7*; FN deposit inh: 3

Results for CNc1ccccc1C(=O)OCC(=O)c1ccc(F)cc1 ?
XiGFP reactiv: 0; DENV2 CPE: 0; CFTR F508del cor: -4; FN deposit inh: -6

How did N#C[C@@H]1[C@H](c2ccccc2C2=CCCCC2)[C@H](CO)N1C(=O)Cc1ccncc1 do in these assays?
XiGFP reactiv: 0; DENV2 CPE: 9; PGC1a acetyl inh: 45*; CFTR F508del cor: -2; FN deposit inh: -1
